Measured values as given in ChEMBL document CHEMBL3227926, “2-Mercaptoacetamidines as gastric antisecretory agents” (J Med Chem, 1979).

Columns and labels:
Canis familiaris [1] = experiment: Inhibition of gastrin tetrapeptide-induced gastric secretion in beagle dog at 4 mg/kg administered directly into stomach via gastric cannula measured after 2 hrs of stimulation; assay type: functional; details: Canis lupus familiaris
In short: (§1)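 Conscious female beagles (5-9 kg) with chronic gastric fistula. Dose in 50 mL 1% methylcellulose was put into the stomach via the cannula 1 h before gastrin tetrapeptide 64 µg/kg sc (from 640 µg/mL in 30% Me2SO); controls got vehicle. Juice was collected for 2 h. Volume was measured, titratable acid obtained by titration to pH 7 with 0.01 N NaOH, and total acid taken as volume × concentration.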

Canis familiaris [2] = experiment: Inhibition of gastrin tetrapeptide-induced gastric secretion in beagle dog at 8 mg/kg administered directly into stomach via gastric cannula measured after 2 hrs of stimulation; assay type: functional; details: Canis lupus familiaris; in short: as §1
Canis familiaris [3] = experiment: Toxicity in beagle dog assessed as emesis administered directly into stomach via gastric cannula; assay type: organism-based, Canis lupus familiaris; details: in vivo, other
Canis familiaris [4] = experiment: Toxicity in beagle dog assessed as tachycardia administered directly into stomach via gastric cannula; assay type: organism-based, Canis lupus familiaris; details: in vivo, other
Canis familiaris [5] = experiment: Toxicity in beagle dog assessed as gastric bleeding administered directly into stomach via gastric cannula; assay type: organism-based, Canis lupus familiaris; details: in vivo, other
Canis familiaris [6] = experiment: Inhibition of gastrin tetrapeptide-induced gastric secretion in beagle dog at 16 mg/kg administered directly into stomach via gastric cannula measured after 2 hrs of stimulation; assay type: functional; details: Canis lupus familiaris; in short: as §1
Canis familiaris [7] = experiment: Inhibition of gastrin tetrapeptide-induced gastric secretion in beagle dog at 32 mg/kg administered directly into stomach via gastric cannula measured after 2 hrs of stimulation; assay type: functional; details: Canis lupus familiaris; in short: as §1
Canis familiaris [8] = experiment: Inhibition of gastrin tetrapeptide-induced gastric secretion in beagle dog at 2 mg/kg administered directly into stomach via gastric cannula measured after 2 hrs of stimulation; assay type: functional; details: Canis lupus familiaris; in short: as §1

`Cl.N=C(CS)NCC12CCC(CC1)C2` was tested, and the inhibition in vivo at 4 mg/kg (Canis familiaris [1]) was 0%, the inhibition in vivo at 8 mg/kg (Canis familiaris [2]) was 91% and the Activity (Canis familiaris [3]) was “Toxic”. The Activity (Canis familiaris [4]) was “Toxic” and the Activity (Canis familiaris [5]) was “Toxic”.
With `Cl.N=C(CS)NCC12CCCC(CC1)C2` (stereo not given) the inhibition in vivo at 4 mg/kg (Canis familiaris [1]) was 0%, the inhibition in vivo at 8 mg/kg (Canis familiaris [2]) was 95% and the Activity (Canis familiaris [3]) was “Toxic”. For the same compound, the Activity (Canis familiaris [4]) was “Toxic” and the Activity (Canis familiaris [5]) was “Toxic”.
In the case of `Cl.N=C(CS)Nc1cccc(Cl)c1`, the inhibition in vivo at 16 mg/kg (Canis familiaris [6]) is reported as 16%, the inhibition in vivo at 32 mg/kg (Canis familiaris [7]) is reported as 61% and the Activity (Canis familiaris [3]) is reported as “Toxic”. The Activity (Canis familiaris [4]) was “Toxic” and the Activity (Canis familiaris [5]) was “Toxic”.
With `CC(C)(C)CNC(=N)CCSSCCC(=N)NCC(C)(C)C.Cl` the inhibition in vivo at 8 mg/kg (Canis familiaris [2]) was 21%, the inhibition in vivo at 16 mg/kg (Canis familiaris [6]) was 75% and the Activity (Canis familiaris [3]) was “Toxic”. The Activity (Canis familiaris [4]) was “Toxic” and the Activity (Canis familiaris [5]) was “Toxic”.
`Cl.N=C(CS)N1CCOCC1` was tested, and the inhibition in vivo at 8 mg/kg (Canis familiaris [2]) was 2%, the inhibition in vivo at 16 mg/kg (Canis familiaris [6]) was 23% and the Activity (Canis familiaris [3]) was “Toxic”. For the same compound, the Activity (Canis familiaris [4]) was “Toxic” and the Activity (Canis familiaris [5]) was “Toxic”.
In the case of `Cl.N=C(CCS)NCc1ccccc1`, the inhibition in vivo at 16 mg/kg (Canis familiaris [6]) is reported as 18%, the inhibition in vivo at 32 mg/kg (Canis familiaris [7]) is reported as 42% and the Activity (Canis familiaris [3]) is reported as “Toxic”. For the same compound, the Activity (Canis familiaris [4]) was “Toxic” and the Activity (Canis familiaris [5]) was “Toxic”.
With `Cl.N=C(CSSCC(=N)NCc1ccccc1)NCc1ccccc1` the inhibition in vivo at 4 mg/kg (Canis familiaris [1]) was 84%, the Activity (Canis familiaris [3]) was “Toxic” and the Activity (Canis familiaris [4]) was “Toxic”. The Activity (Canis familiaris [5]) was “Toxic”.
For `Cl.N=C(CS)NCCCCC12CC3CC(CC(C3)C1)C2`, the inhibition in vivo at 4 mg/kg (Canis familiaris [1]) was 0%, the inhibition in vivo at 8 mg/kg (Canis familiaris [2]) was 67% and the Activity (Canis familiaris [3]) was “Toxic”. The Activity (Canis familiaris [4]) was “Toxic” and the Activity (Canis familiaris [5]) was “Toxic”.
For `Cl.N=C(CSSCC(=N)NCC12CC3CC(CC(C3)C1)C2)NCC12CC3CC(CC(C3)C1)C2`, the inhibition in vivo at 8 mg/kg (Canis familiaris [2]) was 62%, the inhibition in vivo at 16 mg/kg (Canis familiaris [6]) was 80% and the Activity (Canis familiaris [3]) was “Toxic”. The Activity (Canis familiaris [4]) was “Toxic” and the Activity (Canis familiaris [5]) was “Toxic”.
In the case of `CCNC(=N)CS.Cl`, the inhibition in vivo at 4 mg/kg (Canis familiaris [1]) is reported as 90%, the inhibition in vivo at 2 mg/kg (Canis familiaris [8]) is reported as 27% and the Activity (Canis familiaris [3]) is reported as “Toxic”. The Activity (Canis familiaris [4]) was “Toxic” and the Activity (Canis familiaris [5]) was “Toxic”.
In the case of `Cl.N=C(CS)NC12CC3CC(CC(C3)C1)C2`, the inhibition in vivo at 8 mg/kg (Canis familiaris [2]) is reported as 61%, the inhibition in vivo at 16 mg/kg (Canis familiaris [6]) is reported as 86% and the Activity (Canis familiaris [3]) is reported as “Toxic”. For the same compound, the Activity (Canis familiaris [4]) was “Toxic” and the Activity (Canis familiaris [5]) was “Toxic”.
For `Cl.N=C(CS)NCC(c1ccccc1)c1ccccc1`, the inhibition in vivo at 8 mg/kg (Canis familiaris [2]) was 0%, the inhibition in vivo at 16 mg/kg (Canis familiaris [6]) was 60% and the Activity (Canis familiaris [3]) was “Toxic”. For the same compound, the Activity (Canis familiaris [4]) was “Toxic” and the Activity (Canis familiaris [5]) was “Toxic”.
In the case of `CN(Cc1ccccc1)C(=N)CS.Cl`, the inhibition in vivo at 16 mg/kg (Canis familiaris [6]) is reported as 0%, the Activity (Canis familiaris [3]) is reported as “Toxic” and the Activity (Canis familiaris [4]) is reported as “Toxic”. The Activity (Canis familiaris [5]) was “Toxic”.
In the case of `Cl.N=C(CS)NC1CCCC1`, the inhibition in vivo at 4 mg/kg (Canis familiaris [1]) is reported as 63%, the inhibition in vivo at 8 mg/kg (Canis familiaris [2]) is reported as 100% and the Activity (Canis familiaris [3]) is reported as “Toxic”. For the same compound, the Activity (Canis familiaris [4]) was “Toxic” and the Activity (Canis familiaris [5]) was “Toxic”.
For `Cl.N=C(CS)N1CC2CCC(CC2)C1`, the inhibition in vivo at 16 mg/kg (Canis familiaris [6]) was 92%, the Activity (Canis familiaris [3]) was “Toxic” and the Activity (Canis familiaris [4]) was “Toxic”. For the same compound, the Activity (Canis familiaris [5]) was “Toxic”.
With `Cl.N=C(CS)NC1c2ccccc2-c2ccccc21` the inhibition in vivo at 16 mg/kg (Canis familiaris [6]) was 0%, the Activity (Canis familiaris [3]) was “Toxic” and the Activity (Canis familiaris [4]) was “Toxic”. For the same compound, the Activity (Canis familiaris [5]) was “Toxic”.
With `Cl.N=C(CS)NC1C2CC3CC(C2)CC1C3` (stereo not given) the inhibition in vivo at 16 mg/kg (Canis familiaris [6]) was 85%, the Activity (Canis familiaris [3]) was “Toxic” and the Activity (Canis familiaris [4]) was “Toxic”. For the same compound, the Activity (Canis familiaris [5]) was “Toxic”.
